# Screening results (PubChem)
# KCNK3 inh: human KCNK3 channel inhibitors, primary screen, CHO cells, FluxOR thallium flux, B-score | hit rate 0.84% among 340,000 | B-score at 10 µM | FluxOR fluorescence; active compounds read low | Potassium channel subfamily K member 3 (Homo sapiens), O14649 | AID 602410, 2012;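 active = B-score under library mean minus 4 SD, starting fluorescence ratio at most library mean plus 5 SD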;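 also: more negative B-score means stronger inhibition of thallium flux through KCNK3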
# Kir21 block: inhibitors of mouse Kir2.1 inward-rectifier potassium channel. Inward rectifier potassium channel 2 (Mus musculus), P35561. HEK293-Kir2.1, FluxOR thallium flux fluorescence; active compounds read low. B-score at 10 µM. hit rate 0.85% among 310,000. AID 1672, 2009;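 active = fluorescence ratio B-score at or below minus 3 SD of library scores, with starting-brightness B-score within 2 SD, cut at about -4.2 in these data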;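 also: channel flux triggered by added potassium and thallium sulfate stimulus; B-score of peak minus minimum fluorescence over baseline after thallium stimulus; more negative B-score means stronger Kir2.1 block with less thallium influx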
# KCNQ1 pot: potentiators or activators of KCNQ1 channel, primary screen, cell-based, thallium flux, high-throughput. Potassium voltage-gated channel subfamily KQT member 1 (Homo sapiens), P51787. CHO-K1 KCNQ1, thallium flux FluxOR fluorescence; active compounds read high. B-score at 10 µM. hit rate 0.35% among 310,000. AID 2648, 2010;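 active = fluorescence ratio B-score, a plate-corrected score, at least three library SD, with initial intensity B-score within 5 SD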
# Target sequence (P51787 whole entry, looked up): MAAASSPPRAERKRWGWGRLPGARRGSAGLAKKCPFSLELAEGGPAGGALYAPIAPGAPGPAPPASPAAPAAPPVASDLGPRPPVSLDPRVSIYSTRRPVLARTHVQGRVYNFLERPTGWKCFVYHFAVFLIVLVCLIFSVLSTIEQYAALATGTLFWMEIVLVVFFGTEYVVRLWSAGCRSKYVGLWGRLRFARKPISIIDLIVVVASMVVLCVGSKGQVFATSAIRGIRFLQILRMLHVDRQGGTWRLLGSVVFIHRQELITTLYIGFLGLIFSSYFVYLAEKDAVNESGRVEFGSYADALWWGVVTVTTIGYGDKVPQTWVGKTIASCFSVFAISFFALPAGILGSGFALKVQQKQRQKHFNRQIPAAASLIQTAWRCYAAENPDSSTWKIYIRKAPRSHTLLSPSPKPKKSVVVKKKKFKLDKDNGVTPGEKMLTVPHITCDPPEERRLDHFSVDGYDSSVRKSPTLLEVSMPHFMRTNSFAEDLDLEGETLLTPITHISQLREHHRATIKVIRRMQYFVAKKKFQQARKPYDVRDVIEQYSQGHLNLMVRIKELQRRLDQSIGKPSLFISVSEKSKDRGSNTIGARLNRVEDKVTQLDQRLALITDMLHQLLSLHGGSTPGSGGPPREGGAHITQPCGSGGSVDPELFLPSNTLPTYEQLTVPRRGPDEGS
#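 Assay system: CHO-K1 cells stably expressing KCNQ1; Medium: assay buffer with matched DMSO; Also added: K+/Tl+ depolarizing stimulus; Dosing: single dose; Timing: dye 90 min, compound 20 min, room temperature; Measured by: kinetic FluxOR thallium fluorescence, 10-s 1-Hz baseline, 110-s post-stimulus read; Read-out: peak-minus-minimum fluorescence over initial fluorescence, negative-control normalized, B-scored.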
# KCNK9 inh: KCNK9 potassium channel inhibitors, primary screen, HEK293 cells, thallium flux | hit rate 1.2% among 310,000 | AID 488922, 2010 | FluxOR thallium flux fluorescence; active compounds read low | Potassium channel subfamily K member 9 (Homo sapiens), Q9NPC2 | B-score at 10 µM;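 active = ratio B-score over 3 SD below the library mean, with starting fluorescence within 5 SD of its mean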;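 also: negative B-score means less thallium flux so channel inhibition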
# KCNQ1 block: inhibitors of human KCNQ1 channel, primary screen, cell-based, thallium flux, high-throughput | Potassium voltage-gated channel subfamily KQT member 1 (Homo sapiens), P51787 | CHO-K1 KCNQ1, FluxOR thallium flux fluorescence; active compounds read high | B-score at 10 µM | hit rate 1.3% among 310,000 | AID 2642, 2010;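 active = compounds whose thallium flux B-score, printed positive for inhibition, exceeds three library SD while starting fluorescence stays within three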;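 also: channel opened by potassium depolarization with thallium stimulus after 20 min compound exposure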
# hERG protect: hERG rescue from dofetilide block, primary screen, cell-based, CHO-hERG, FluxOR thallium flux, dofetilide IC70 | dofetilide IC70 present | activation (rescue from dofetilide block), less the hit threshold, % at 10 µM | hit rate 0.51% among 310,000 | AID 1511, 2009;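 active = activation above the mean of controls blocked by dofetilide plus 5 SD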;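 also: thallium influx through hERG after potassium depolarization seen as dye fluorescence rise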
# KCNK9 block conf: KCNK9 potassium channel inhibitors, confirmation, HEK293 cells, thallium flux, duplicate. FluxOR thallium flux fluorescence. hit rate 43% among 4,900. AID 492992, 2010. shares compounds with KCNK9 inh. inhibition, % at 10 µM;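 active = thallium signal inhibited by more than 5 SD of the compound-free buffer control wells, on both duplicate plates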;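 also: 0% = assay buffer control wells without compound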
# Kir21 sel: mouse Kir2.1 channel inhibition, confirmation, selectivity assay for KCNK9 modulator project, cell-based, HEK293, thallium flux; hit rate 4% among 4,900; inhibition, % at 10 µM; shares compounds with KCNK9 inh; Kir2.1 cells, FluxOR thallium flux fluorescence;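 active = thallium signal drop more than 5 SD beyond the mean of the no-compound control wells, seen in both duplicate plates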;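 also: signal is fluorescence rise after thallium addition divided by baseline fluorescence; plate controls were assay buffer only for no effect and full block by chlorpromazine control for full effect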
# HEK293 Tl ctr: thallium flux in non-induced HEK293 cells, confirmation, counter-screen for KCNK9 inhibitor project, cell-based, second counter screen, non-induced KCNK9-HEK293. AID 492997, 2010. FluxOR thallium flux. hit rate 40% among 4,900. shares compounds with KCNK9 inh. inhibition, % at 10 µM;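 active = thallium signal drop beyond 5 SD of the untreated control mean, on both duplicate plates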;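 also: plate controls were buffer only IC0 wells for no effect and SID17386958 at its maximal inhibitory level for full effect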
# Numbers without * were called inactive; i = inactive; · = not tested or not shown. Hits are enriched below; roughly 3.7% of the tested compounds scored in any of these assays.
SMILES,KCNK3 inh,Kir21 block,KCNQ1 pot,KCNK9 inh,KCNQ1 block,hERG protect,KCNK9 block conf,Kir21 sel,HEK293 Tl ctr
CC(C)(C)c1cc(OC(=O)Cc2ccccc2)ccc1O,i,-0.26,i,-12*,i,-6,58%*,i,30%*
CCOc1ccccc1NC(=O)N1CCC2(CC1)OCCO2,i,1.1,i,i,i,-7,·,·,·
O=C(c1ccco1)c1cn(Cc2ccc(Cl)cc2)c2ccccc12,i,-1.5,i,-8.7*,i,-16,56%*,i,37%*
COc1ccc(C(O)P(=O)(OC(C)C)OC(C)C)cc1 (centres undefined),i,-0.08,i,i,i,-9,·,·,·
Cc1cc(N2CCCCC2)ccc1C=C1C(=O)N(C)C(=S)N(C)C1=O,i,-0.43,i,i,i,-9,·,·,·
CCc1ccc(N2C(=O)NC(=O)C(CCc3ccncc3)(CCc3ccncc3)C2=O)cc1,i,-1.4,i,i,i,-2,·,·,·
COCCCn1c(N)c(C(=O)OCCOC)c2nc3ccccc3nc21,i,0.94,i,i,i,-4,·,·,·
Cc1ncc(CN2CCCC(C(=O)c3cccc(OC(C)C)c3)C2)s1 (centres undefined),i,-0.86,i,i,i,-6,i,i,i
CC(C)Oc1cccc(C(=O)C2CCCN(Cc3ccon3)C2)c1 (centres undefined),i,0.05,i,i,i,-14,·,·,·
Clc1ccccc1Nc1ncnc(-n2cccc2)n1,i,-0.07,i,i,i,-11,·,·,·
CN(C)S(=O)(=O)c1cc(NC(=O)C[N+]23CCN(CC2)CC3)ccc1Cl,i,2.4,i,i,i,-6,·,·,·
COc1ccccc1CN1CCN(C(=O)COc2cccc(C)c2)CC1,i,0.75,i,i,i,-6,·,·,·
N#CCCn1cc(C(=O)O)c(-c2cccc([N+](=O)[O-])c2)n1,i,-0.13,i,i,i,-10,·,·,·
O=P(Nc1ccccc1)(Oc1ccccc1)Oc1ccccc1,i,1.1,i,i,i,-11,·,·,·
CCOC(=O)c1cncn1C(C)c1ccccc1 (centres undefined),i,-0.73,i,i,i,-4,·,·,·
CN1C(=O)C2C[C@@]3(Br)c4ccccc4N(OOSc4ccccc4)[C@H]3N2C(=O)[C@@H]1Cc1ccccc1 (some centres undefined),i,-0.4,i,i,i,-7,·,·,·
COc1ccccc1OCCCn1cc(C(=O)c2ccco2)c2ccccc21,i,-0.15,i,-9.8*,i,-10,32%*,i,i
Cc1nn(CCC#N)c2c1P(=S)(N1CCCC1)OC(c1ccc(F)cc1)=N2 (centres undefined),i,-3.2,i,i,i,-8,i,i,i
CCOc1ccc(C=C2C(=O)NC(=S)NC2=O)cc1OCC,i,·,·,·,·,·,·,·,·
O=C1NC(=O)C2(Cc3ccccc3N3CCCC32)C(=O)N1c1ccccc1 (centres undefined),i,0.02,i,i,i,-15,·,·,·
COC(=O)C1=C(c2ccc(F)cc2OCc2ccccc2)C[C@@H]2CC[C@H]1N2C(=O)NCc1ccccc1Br,i,·,·,·,·,·,·,·,·
O=C1/C(=C\c2cc3c(cc2Cl)OCO3)N2CCC1CC2,i,-0.9,i,i,i,4,i,i,i
CCCCn1c(O)c(/C=C/C=Nc2ccccc2)c(=O)[nH]c1=O,i,-5.8,i,-9.2*,i,-5,i,i,54%*
O=c1[nH]oc2c1CCNC2,i,·,·,·,·,·,·,·,·
O=C(NCc1ccccc1)c1cccn(Cc2cccc(Cl)c2)c1=O,i,-0.3,i,-11*,i,-8,57%*,i,30%*
SMILES,KCNK3 inh,Kir21 block,KCNQ1 pot,KCNK9 inh,KCNQ1 block,hERG protect,KCNK9 block conf,Kir21 sel,HEK293 Tl ctr
CCCCn1c(=O)c(C=Nc2ccc(Cl)cc2)c(O)n(Cc2ccco2)c1=O,i,1.5,i,i,i,-2,i,i,i
CCCCNC(=O)c1c(N)n(CCCOC)c2nc3ccccc3nc12,i,-0.94,i,-8.7*,i,-28,i,i,i
CC(=O)O/C(=C1\CC2C3CC=C4CC(OC(C)=O)CCC4(C)C3CCC2(C)C1=O)C(F)(F)F (centres undefined),i,·,·,·,·,·,·,·,·
COc1ccc(C(=O)C2CCCN(Cc3ccon3)C2)c(OC)c1 (centres undefined),i,-1.3,i,i,i,-4,·,·,·
Cc1cccc(OP(=O)(Nc2cccnc2)Oc2cccc(C)c2)c1,i,1.2,i,i,i,-12,·,·,·
O=C(O)C(Cc1cnc[nH]1)NS(=O)(=O)c1ccc(Cl)cc1 (centres undefined),i,0.63,i,i,i,-8,·,·,·
Cc1ccc(-c2cc(-c3ccc(C)cc3)[n+](-c3ccccc3)c(-c3ccc(C)cc3)c2)cc1,-18*,-12*,i,-19*,9*,-39,76%*,84%*,i
CCN1CCN(c2nc3c(c(=O)[nH]2)CCCC3)CC1,i,-0.69,i,i,i,-14,·,·,·
COc1cc(CN2CCN(c3cc(C)ccc3C)CC2)ccc1O,i,-1.6,i,i,i,-13,i,i,i
